Active and inactive are the calls of the source. The calls are words filed in the database; no cut-off is given here.
Legend:
[1] = Cell cycle arrest in human HeLaS3 cells assessed as accumulation at S phase at 1 uM after 12 hrs by flow cytometry; assay type: functional, cell-based; details: HeLa S3
Method in brief: (§1)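 HeLa S-3 cells exposed for 6, 12 or 24 h. Cells washed twice in ice-cold PBS, fixed in ice-cold 70% ethanol, and resuspended with 0.1 mg/ml RNase. Stained with […] PI and analysed by flow cytometry. Phase distribution (sub-G1, G1, S, G2/M) is reported as percentage of cells. Controls were untreated.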

[2] = tested on: HeLa S3; assay: Induction of apoptosis in human HeLaS3 cells assessed as cleaved caspase-3 at 5 times IC50 by Western blot method; assay type: functional, cell-based
Method in brief: (§2)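 HeLa S-3 cells treated for 24 h at 5-fold the IC50, alongside non-treated controls. Cells lysed in RIPA buffer (pH 8.0) with protease inhibitors and the whole-cell extract separated by SDS-PAGE, then transferred to PVDF. Blots blocked in 5% skim milk/TTBS and probed with anti-cdc2, cdk2 or cleaved caspase-3 antibodies (1:1000). β-actin (1:5000) served as loading control. Detection by HRP secondary antibody and ECL.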

[3] = Antitumor activity against human HeLaS3 cells after 24 to 72 hrs by MTT assay; assay type: functional, cell-based, HeLa S3
Method in brief: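 HeLa S-3 cells (MEM, 10% FBS, HEPES, NEAA, 2 mM L-glutamine, 5% CO2, 37 °C) seeded at 2 × 10⁴ cells/ml and cultured 3 h before exposure for 24–72 h at 37 °C. MTT (2 mg/ml) added for 4 h at 37 °C, formazan dissolved in DMSO, A540 read. Viability is expressed as % of control. IC50 is the concentration giving 50% growth inhibition, mean ± S.D. of four independent experiments run in triplicate.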

[4] = Cell cycle arrest in human HeLaS3 cells assessed as accumulation at sub-G1 phase at 1 uM after 6 hrs by flow cytometry; assay type: functional, cell-based; details: HeLa S3; method in brief: as §1
[5] = Cell cycle arrest in human HeLaS3 cells assessed as accumulation at G2/M phase at 1 uM after 24 hrs by flow cytometry; assay type: functional, cell-based; details: HeLa S3; method in brief: as §1
[6] = Cell cycle arrest in human HeLaS3 cells assessed as accumulation at sub-G1 phase at 5 uM after 12 hrs by flow cytometry; assay type: functional, cell-based; details: HeLa S3; method in brief: as §1
[7] = Cell cycle arrest in human HeLaS3 cells assessed as accumulation at S phase at 5 uM after 6 hrs by flow cytometry; assay type: functional, cell-based; details: HeLa S3; method in brief: as §1
[8] = tested on: HeLa S3; assay: Induction of apoptosis in human HeLaS3 cells assessed as DNA fragmentation after 24 hrs by agarose gel electrophoresis; assay type: functional, cell-based
Method in brief: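 HeLa S-3 cells exposed for 12–48 h, then pellets lysed in 0.6% sarcosine, 20 mM Tris-HCl pH 7.4, 20 mM EDTA. Lysate treated with RNase A for 2 h at 50 °C, then proteinase K overnight at 50 °C. DNA extracted with phenol/chloroform, run on 2% agarose in TAE at 50 V, stained with ethidium bromide, and visualised under UV.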

[9] = Cell cycle arrest in human HeLaS3 cells assessed as accumulation at sub-G1 phase at 1 uM after 24 hrs by flow cytometry; assay type: functional, cell-based; details: HeLa S3; method in brief: as §1
[10] = Cell cycle arrest in human HeLaS3 cells assessed as accumulation at G1 phase at 5 uM after 6 hrs by flow cytometry; assay type: functional, cell-based; details: HeLa S3; method in brief: as §1
[11] = Cell cycle arrest in human HeLaS3 cells assessed as accumulation at G2/M phase at 5 uM after 12 hrs by flow cytometry; assay type: functional, cell-based; details: HeLa S3; method in brief: as §1
[12] = Cell cycle arrest in human HeLaS3 cells assessed as accumulation at G1 phase at 5 uM after 12 hrs by flow cytometry; assay type: functional, cell-based; details: HeLa S3; method in brief: as §1
[13] = Cell cycle arrest in human HeLaS3 cells assessed as accumulation at sub-G1 phase at 5 uM after 24 hrs by flow cytometry; assay type: functional, cell-based; details: HeLa S3; method in brief: as §1
[14] = Cell cycle arrest in human HeLaS3 cells assessed as accumulation at G1 phase at 5 uM after 24 hrs by flow cytometry; assay type: functional, cell-based; details: HeLa S3; method in brief: as §1
[15] = tested on: HeLa S3; assay: Induction of apoptosis in human HeLaS3 cells assessed as appearance of fragmented nuclei at 5 times IC50 after 48 hrs by Hoechst staining; assay type: functional, cell-based
Method in brief: (§3)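 Stained with Hoechst 33342 (1 µg/ml) for 40 min at 37 °C. Nuclei were examined by confocal laser microscopy, and apoptosis was scored from chromatin condensation and fragmented nuclei.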

[16] = Cell cycle arrest in human HeLaS3 cells assessed as accumulation at S phase at 5 uM after 24 hrs by flow cytometry; assay type: functional, cell-based; details: HeLa S3; method in brief: as §1
[17] = Cell cycle arrest in human HeLaS3 cells assessed as accumulation at G1 phase at 1 uM after 12 hrs by flow cytometry; assay type: functional, cell-based; details: HeLa S3; method in brief: as §1
[18] = Cell cycle arrest in human HeLaS3 cells assessed as accumulation at G2/M phase at 1 uM after 6 hrs by flow cytometry; assay type: functional, cell-based; details: HeLa S3; method in brief: as §1
[19] = Cell cycle arrest in human HeLaS3 cells assessed as accumulation at G2/M phase at 5 uM after 24 hrs by flow cytometry; assay type: functional, cell-based; details: HeLa S3; method in brief: as §1
[20] = Cell cycle arrest in human HeLaS3 cells assessed as accumulation at S phase at 1 uM after 6 hrs by flow cytometry; assay type: functional, cell-based; details: HeLa S3; method in brief: as §1
[21] = Cell cycle arrest in human HeLaS3 cells assessed as accumulation at sub-G1 phase at 5 uM after 6 hrs by flow cytometry; assay type: functional, cell-based; details: HeLa S3; method in brief: as §1
[22] = Cell cycle arrest in human HeLaS3 cells assessed as accumulation at G1 phase at 1 uM after 6 hrs by flow cytometry; assay type: functional, cell-based; details: HeLa S3; method in brief: as §1
[23] = Cell cycle arrest in human HeLaS3 cells assessed as accumulation at S phase at 5 uM after 12 hrs by flow cytometry; assay type: functional, cell-based; details: HeLa S3; method in brief: as §1
[24] = Cell cycle arrest in human HeLaS3 cells assessed as accumulation at G2/M phase at 5 uM after 6 hrs by flow cytometry; assay type: functional, cell-based; details: HeLa S3; method in brief: as §1
[25] = Cell cycle arrest in human HeLaS3 cells assessed as effect on cdk2 protein level at 5 times IC50 by Western blot method; assay type: functional, cell-based; details: HeLa S3; method in brief: as §2
[26] = tested on: HeLa S3; assay: Induction of apoptosis in human HeLaS3 cells assessed as appearance of fragmented nuclei at 10 times IC50 after 48 hrs by Hoechst staining; assay type: functional, cell-based; method in brief: as §3
[27] = Cell cycle arrest in human HeLaS3 cells assessed as increase in cdc2 protein level at 5 times IC50 by Western blot method; assay type: functional, cell-based; details: HeLa S3; method in brief: as §2
[28] = Cell cycle arrest in human HeLaS3 cells assessed as accumulation at G1 phase at 1 uM after 24 hrs by flow cytometry; assay type: functional, cell-based; details: HeLa S3; method in brief: as §1
[29] = Cell cycle arrest in human HeLaS3 cells assessed as accumulation at sub-G1 phase at 1 uM after 12 hrs by flow cytometry; assay type: functional, cell-based; details: HeLa S3; method in brief: as §1
[30] = Cell cycle arrest in human HeLaS3 cells assessed as accumulation at G2/M phase at 1 uM after 12 hrs by flow cytometry; assay type: functional, cell-based; details: HeLa S3; method in brief: as §1
[31] = Cell cycle arrest in human HeLaS3 cells assessed as accumulation at S phase at 1 uM after 24 hrs by flow cytometry; assay type: functional, cell-based; details: HeLa S3; method in brief: as §1

For `Oc1cccc(CNc2cc3c(cn2)[nH]c2ccccc23)c1`, the Activity [1] was 10.7%, the Activity [2] was “Active” and the IC50 ([3]; Homo sapiens, HeLa S3) was 0.92 µM. It also gave an Activity [4] of 8.2%, an Activity [5] of 17.1% and an Activity [6] of 5.9%. For the same compound, the Activity [7] was 14.1%, the Activity [8] was “Active” and the Activity [9] was 7.5%. The Activity [10] was 27.3%, the Activity [11] was 76.7% and the Activity [12] was 7.2%. For the same compound, the Activity [13] was 21.3%, the Activity [14] was 15.8% and the Activity [15] was “Active”. It also gave an Activity [16] of 6.8%, an Activity [17] of 48.8% and an Activity [18] of 36.3%. For the same compound, the Activity [19] was 53.3%, the Activity [20] was 20% and the Activity [21] was 3.5%. For the same compound, the Activity [22] was 36.2%, the Activity [23] was 8.9% and the Activity [24] was 52.9%. The Activity [25] was “inactive”, the Activity [26] was “Active” and the Activity [27] was “Active”. The Activity [28] was 58.5%, the Activity [29] was 9.5% and the Activity [30] was 31.3%. For the same compound, the Activity [31] was 17.4%.

In the case of `CC(C)CNc1cc2c(cn1)[nH]c1ccccc12`, the IC50 ([3]; Homo sapiens, HeLa S3) is reported as 13 µM.

In the case of `C[n+]1cc2[nH]c3ccccc3c2cc1NCc1ccccc1` [listing 1 of 2 here], the IC50 ([3]; hela s3) is reported as 9.9 µM.

With `CCNc1cc2c3ccccc3nc-2c[nH]1` the IC50 ([3]; Homo sapiens, HeLa S3) was 19 µM.

With `C[n+]1cc2[nH]c3ccccc3c2cc1NCc1ccccc1` [listing 2 of 2 here] the IC50 ([3]; hela s3) was 99 µM.

Work on `CC(C)(C)OC(=O)NCCOc1cccc(CNc2cc3c(cn2)[nH]c2ccccc23)c1` yielded an IC50 ([3]; Homo sapiens, HeLa S3) of 16 µM.

Compound `c1ccc2c(c1)[nH]c1cnccc12` [NORHARMANE] has an IC50 ([3]; Homo sapiens, HeLa S3) greater than 100 µM.

With `c1ccc(CNc2cc3c(cn2)[nH]c2ccccc23)cc1` the Activity [1] was 9.4%, the Activity [2] was “Active” and the IC50 ([3]; Homo sapiens, HeLa S3) was 0.12 µM. For the same compound, the Activity [4] was 3.8%, the Activity [5] was 92.2% and the Activity [6] was 3%. For the same compound, the Activity [7] was 12.2%, the Activity [8] was “Active” and the Activity [9] was 3.7%. It also gave an Activity [10] of 34%, an Activity [11] of 68.1% and an Activity [12] of 13.8%. The Activity [13] was 8.3%, the Activity [14] was 4.9% and the Activity [15] was “Active”. It also gave an Activity [16] of 3.9%, an Activity [17] of 2.9% and an Activity [18] of 46.1%. For the same compound, the Activity [19] was 80.5%, the Activity [20] was 19% and the Activity [21] was 3.3%. It also gave an Activity [22] of 31.5%, an Activity [23] of 12.5% and an Activity [24] of 47.3%. The Activity [25] was “inactive”, the Activity [26] was “Active” and the Activity [27] was “Active”. The Activity [28] was 1.1%, the Activity [29] was 3.7% and the Activity [30] was 84.3%. For the same compound, the Activity [31] was 2.6%.

In the case of `CC(C)(C)OC(=O)NCCOc1ccc(CNc2cc3c(cn2)[nH]c2ccccc23)cc1`, the IC50 ([3]; Homo sapiens, HeLa S3) is reported as 42 µM.

— ChEMBL document CHEMBL1667761, “3-benzylamino-β-carboline derivatives induce apoptosis through G2/M arrest in human carcinoma cells HeLa S-3” (Eur J Med Chem, 2011)
